{"source": "paper PMC9359741", "about": "(Clinical Cancer Research, 2022)", "test_system": "patients with selected advanced solid tumors", "type": "in vivo, human", "summary_of_the_method": "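Adults (≥18 y) with histologically or cytologically confirmed selected advanced solid tumours. Oral test compound started at 200 mg QD, with planned escalation to 400 mg QD, plus anti-PD-1 antibody 2 mg/kg IV every 3 weeks. DLT incidence defined the MTD (DLT criteria in supplement). AEs and lab abnormalities were graded by CTCAE v4.03 in all patients given ≥1 dose and summarized descriptively.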", "key": {"[1]": {"conditions": "Phase 1b, ARRY-382 200 mg, N = 6"}, "[2]": {"conditions": "Phase 1b, ARRY-382 300 mg, N = 6"}, "[3]": {"conditions": "Phase 1b, ARRY-382 400 mg, N = 7"}}, "note": "Values joined by “and” are separate entries in the source; they are usually repeats but may differ in a detail not shown here. Equal entries are not always repeated. Where two headings read alike, the source gives them in different places."}
{"smiles": "Cc1cccc(Cn2nc(C3CC3)c3c(NC(=O)c4cnc5cc(OCCN6CCN(C)CC6)ccn45)cccc32)n1", "note": "[ARRY-382]", "values": [{"measurement": "Patients with DLTs", "setting": "300-mg cohort: Grade 3 acute pancreatitis", "result": "1/6"}, {"measurement": "Patients with DLTs", "setting": "400-mg cohort: Grade 2 increased CPK, Grade 3 increased ALT, AST and bilirubin", "result": "2/7"}, {"measurement": "MTD (and RP2D) of ARRY-382 in combination with pembrolizumab", "setting": "Phase 1b", "result": 300, "unit": "mg QD"}, {"measurement": "Patients with a Grade 4 AE", "setting": "Phase 1b", "result": "6 (31.6%) n (%)"}, {"measurement": "Patients with a grade 3 AE", "setting": "Phase 1b", "result": "9 (47.4%) n (%)"}, {"measurement": "Patients with ≥1 TEAE", "setting": "Phase 1b", "result": 94.7, "unit": "%"}, {"measurement": "Permanently discontinued due to AEs", "setting": "Phase 1b", "result": "2 (10.5%) n (%)"}, {"measurement": "Deaths", "setting": "Phase 1b, 12 due to disease progression, 3 for reasons unknown", "result": "Fifteen"}, {"measurement": "ARRY-382-related grade ≥3 AEs", "setting": "Phase 1b, 200-mg cohort", "result": 50.0, "unit": "%"}, {"measurement": "Discontinued due to AEs (primary reason)", "setting": "Phase 1b, 200-mg cohort, one patient", "result": 16.7, "unit": "%"}, {"measurement": "ARRY-382-related grade ≥3 AEs", "setting": "Phase 1b, 300-mg cohort", "result": 100.0, "unit": "%"}, {"measurement": "ARRY-382-related SAE (Grade 3 ALT and AST increased)", "setting": "Phase 1b, 300-mg cohort, one patient", "result": 16.7, "unit": "%"}, {"measurement": "ARRY-382-related grade ≥3 AEs", "setting": "Phase 1b, 400-mg cohort", "result": 42.9, "unit": "%"}, {"measurement": "ARRY-382-related AEs: ALT increased", "setting": "[1]", "result": "2 (33.3) n (%)"}, {"measurement": "ARRY-382-related AEs: AST increased", "setting": "[1]", "result": "1 (16.7) n (%)"}, {"measurement": "ARRY-382-related AEs: All AEs", "setting": "[1]", "result": "5 (83.3%) n (%) and 5 (83.3) n (%)"}, {"measurement": "ARRY-382-related AEs: Amylase increased", "setting": "[1]", "result": "1 (16.7) n (%)"}, {"measurement": "ARRY-382-related AEs: Blood CPK increased", "setting": "[1]", "result": "2 (33.3) n (%)"}, {"measurement": "ARRY-382-related AEs: Blood alkaline phosphatase increased", "setting": "[1]", "result": "1 (16.7) n (%)"}, {"measurement": "ARRY-382-related AEs: Chills", "setting": "[1]", "result": "1 (16.7) n (%)"}, {"measurement": "ARRY-382-related AEs: Fatigue", "setting": "[1]", "result": "2 (33.3) n (%)"}, {"measurement": "ARRY-382-related AEs: Lipase increased", "setting": "[1]", "result": "1 (16.7) n (%)"}, {"measurement": "ARRY-382-related AEs: Nausea", "setting": "[1]", "result": "0 (0.0) n (%)"}, {"measurement": "ARRY-382-related AEs: Pruritus", "setting": "[1]", "result": "2 (33.3) n (%)"}, {"measurement": "ARRY-382-related AEs: Pyrexia", "setting": "[1]", "result": "1 (16.7) n (%)"}, {"measurement": "ARRY-382-related AEs: Rash maculo-papular", "setting": "[1]", "result": "1 (16.7) n (%)"}, {"measurement": "ARRY-382-related AEs: Thrombocytopenia", "setting": "[1]", "result": "0 (0.0) n (%)"}, {"measurement": "ARRY-382-related AEs: ALT increased", "setting": "[2]", "result": "3 (50.0) n (%)"}, {"measurement": "ARRY-382-related AEs: AST increased", "setting": "[2]", "result": "5 (83.3) n (%)"}, {"measurement": "ARRY-382-related AEs: All AEs", "setting": "[2]", "result": "6 (100.0%) n (%) and 6 (100.0) n (%)"}, {"measurement": "ARRY-382-related AEs: Amylase increased", "setting": "[2]", "result": "3 (50.0) n (%)"}, {"measurement": "ARRY-382-related AEs: Blood CPK increased", "setting": "[2]", "result": "3 (50.0) n (%)"}, {"measurement": "ARRY-382-related AEs: Blood alkaline phosphatase increased", "setting": "[2]", "result": "2 (33.3) n (%)"}, {"measurement": "ARRY-382-related AEs: Chills", "setting": "[2]", "result": "0 (0.0) n (%)"}, {"measurement": "ARRY-382-related AEs: Fatigue", "setting": "[2]", "result": "2 (33.3) n (%)"}, {"measurement": "ARRY-382-related AEs: Lipase increased", "setting": "[2]", "result": "4 (66.7) n (%)"}, {"measurement": "ARRY-382-related AEs: Nausea", "setting": "[2]", "result": "1 (16.7) n (%)"}, {"measurement": "ARRY-382-related AEs: Pruritus", "setting": "[2]", "result": "2 (33.3) n (%)"}, {"measurement": "ARRY-382-related AEs: Pyrexia", "setting": "[2]", "result": "0 (0.0) n (%)"}, {"measurement": "ARRY-382-related AEs: Rash maculo-papular", "setting": "[2]", "result": "2 (33.3) n (%)"}, {"measurement": "ARRY-382-related AEs: Thrombocytopenia", "setting": "[2]", "result": "1 (16.7) n (%)"}, {"measurement": "ARRY-382-related AEs: ALT increased", "setting": "[3]", "result": "2 (28.6) n (%)"}, {"measurement": "ARRY-382-related AEs: AST increased", "setting": "[3]", "result": "2 (28.6) n (%)"}, {"measurement": "ARRY-382-related AEs: All AEs", "setting": "[3]", "result": "5 (71.4%) n (%) and 5 (71.4) n (%)"}, {"measurement": "ARRY-382-related AEs: Amylase increased", "setting": "[3]", "result": "1 (14.3) n (%)"}, {"measurement": "ARRY-382-related AEs: Blood CPK increased", "setting": "[3]", "result": "2 (28.6) n (%)"}, {"measurement": "ARRY-382-related AEs: Blood alkaline phosphatase increased", "setting": "[3]", "result": "2 (28.6) n (%)"}, {"measurement": "ARRY-382-related AEs: Chills", "setting": "[3]", "result": "1 (14.3) n (%)"}, {"measurement": "ARRY-382-related AEs: Fatigue", "setting": "[3]", "result": "0 (0.0) n (%)"}, {"measurement": "ARRY-382-related AEs: Lipase increased", "setting": "[3]", "result": "1 (14.3) n (%)"}, {"measurement": "ARRY-382-related AEs: Nausea", "setting": "[3]", "result": "2 (28.6) n (%)"}, {"measurement": "ARRY-382-related AEs: Pruritus", "setting": "[3]", "result": "0 (0.0) n (%)"}, {"measurement": "ARRY-382-related AEs: Pyrexia", "setting": "[3]", "result": "1 (14.3) n (%)"}, {"measurement": "ARRY-382-related AEs: Rash maculo-papular", "setting": "[3]", "result": "1 (14.3) n (%)"}, {"measurement": "ARRY-382-related AEs: Thrombocytopenia", "setting": "[3]", "result": "1 (14.3) n (%)"}, {"measurement": "ARRY-382-related AEs: ALT increased", "setting": "Phase 1b, Total, N = 19", "result": "7 (36.8) n (%)"}, {"measurement": "ARRY-382-related AEs: AST increased", "setting": "Phase 1b, Total, N = 19", "result": "8 (42.1) n (%)"}, {"measurement": "ARRY-382-related AEs: All AEs", "setting": "Phase 1b, Total, N = 19", "result": "16 (84.2%) n (%) and 16 (84.2) n (%)"}, {"measurement": "ARRY-382-related AEs: Amylase increased", "setting": "Phase 1b, Total, N = 19", "result": "5 (26.3) n (%)"}, {"measurement": "ARRY-382-related AEs: Blood CPK increased", "setting": "Phase 1b, Total, N = 19", "result": "7 (36.8) n (%)"}, {"measurement": "ARRY-382-related AEs: Blood alkaline phosphatase increased", "setting": "Phase 1b, Total, N = 19", "result": "5 (26.3) n (%)"}, {"measurement": "ARRY-382-related AEs: Chills", "setting": "Phase 1b, Total, N = 19", "result": "2 (10.5) n (%)"}, {"measurement": "ARRY-382-related AEs: Fatigue", "setting": "Phase 1b, Total, N = 19", "result": "4 (21.1) n (%)"}, {"measurement": "ARRY-382-related AEs: Lipase increased", "setting": "Phase 1b, Total, N = 19", "result": "6 (31.6) n (%)"}, {"measurement": "ARRY-382-related AEs: Nausea", "setting": "Phase 1b, Total, N = 19", "result": "3 (15.8) n (%)"}, {"measurement": "ARRY-382-related AEs: Pruritus", "setting": "Phase 1b, Total, N = 19", "result": "4 (21.1) n (%)"}, {"measurement": "ARRY-382-related AEs: Pyrexia", "setting": "Phase 1b, Total, N = 19", "result": "2 (10.5) n (%)"}, {"measurement": "ARRY-382-related AEs: Rash maculo-papular", "setting": "Phase 1b, Total, N = 19", "result": "4 (21.1) n (%)"}, {"measurement": "ARRY-382-related AEs: Thrombocytopenia", "setting": "Phase 1b, Total, N = 19", "result": "2 (10.5) n (%)"}, {"measurement": "ARRY-382-related increased ALT", "setting": "Phase 1b, all patients", "result": 36.8, "unit": "%"}, {"measurement": "ARRY-382-related increased AST", "setting": "Phase 1b, all patients", "result": 42.1, "unit": "%"}, {"measurement": "ARRY-382-related increased CPK", "setting": "Phase 1b, all patients", "result": 36.8, "unit": "%"}, {"measurement": "Patients reporting DLTs", "setting": "Phase 1b, overall", "result": "3/19"}, {"measurement": "Periorbital edema", "setting": "Phase 1b, overall", "result": 5.3, "unit": "%"}]}
